Compounds with a hit are over-represented: about 3.3% of the library has one in this group of screens.
Xi reactivation = reactivates the inactive X chromosome in mouse fibroblasts; XiGFP mouse fibroblasts, % GFP-positive cells imaging, 3 d; cells co-treated with 5-aza-dC sensitizer; scaled so ellipticine positive control = 100%; activation, % at 7.58 µM; hit rate 0.055% among 360,000;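 active means mean normalized replicate activation at least 10% and every replicate at or above 10%; inconclusive means only one of the two criteria met; inactive means mean below 10% and not all replicates reach 10%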;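 further: 0% = median of on-plate neutral control wells and 100% = ellipticine 6 µM median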
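Assay system – SV40-immortalized XiGFP fibroblast cells, line 68-5-11 · Buffer or medium – DMEM supplemented with 5-aza-dC as sensitizing agent · Dosing – one concentration, pinned · Benchmarks – positive control ellipticine, 6 µM final · Times – 3 days compound exposure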
DENV2 CPE = inhibitors of DENV2 cytopathic effect; DENV2-infected cells, cytopathic effect rescue, plate reader; CPE inhibition, % at 9.99 µM; hit rate 1.7% among 350,000; in the data active means CPE inhibition above about 20%, passing the limit was not always enough; inconclusive means no clear call, values can overlap the other calls; tested in BHK-21 cells;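 further: 0% = median of neutral control wells and 100% = median of positive control wells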
E-sel inducer = E-selectin induction on HUVECs; activation, % at 7.58 µM; HUVEC E-selectin immunofluorescence imaging; normalized: neutral wells 0, TNF-alpha wells 100; AID 686992; hit rate 0.37% among 260,000;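 active means mean E-selectin-positive cell signal at least 10% of the positive control, reached in at least 60% of replicates, without over 20% cell loss; inconclusive means no rule given, readout overlaps actives, possibly toxicity-flagged; inactive means the rest, including those meeting only one limit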
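assay system = HUVEC, human umbilical vein endothelial cells | input = 3,000 HUVEC seeded per well | medium = EGM-2 growth medium on 0.1% gelatin-coated wells | dosing = one compound dose added by pin transfer | signal = immunofluorescence imaging | read-out basis = % PE-positive cells | control set = TNF-alpha, DMSO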
FGF22 binding = shifts melting point of recombinant human FGF22. activity (Tm shift, normalised), % at 9.99 µM. hit rate 1.5% among 340,000. Q9HCT0. recombinant FGF22 thermal shift, SYPRO orange fluorescence; percent of sucrose octasulfate shift, DMSO zero. AID 651658;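 active means mean Tm shift, scaled 0 neutral to 100 positive control, at about 1.3% or above, every replicate too, limit read from the data; inconclusive means no clear call, values can overlap the other calls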
Target sequence (Q9HCT0 whole entry, looked up): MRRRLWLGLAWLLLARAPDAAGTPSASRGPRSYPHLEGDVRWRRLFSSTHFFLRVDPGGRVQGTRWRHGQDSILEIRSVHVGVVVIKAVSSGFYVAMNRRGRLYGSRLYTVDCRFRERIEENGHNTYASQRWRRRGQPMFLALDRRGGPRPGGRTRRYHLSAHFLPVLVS
PglD inh = inhibitors of Campylobacter jejuni PglD acetyltransferase; purified PglD enzyme, DTNB colorimetric CoA detection; inhibition, % at 12.5 µM; hit rate 0.098% among 360,000; AID 602405; in the data active means inhibition above about 16%, passing the limit was not always enough; inconclusive means no clear call, values can overlap the other calls
C2C12 statin = suppressors of simvastatin-induced myotoxicity in C2C12 myotubes | ATP luminescence, 48 h; scaled: DMSO 0, geranylgeraniol control 100 | rescue of ATP level, % at 7.49 µM | hit rate 0.78% among 330,000 | AID 602340;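 active means mean ATP rescue above about 67%, or every replicate alone reaching that limit, limit read from the data, passing the limit was not always enough; inconclusive means no clear call, values can overlap the other calls; inactive means mean under the limit and some replicate under it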;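 further: myotubes were challenged with 10 µM simvastatin during compound exposure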
Active calls of the source: *; ? = inconclusive; . = no result given.

SMILES	Xi reactivation	DENV2 CPE	E-sel inducer	FGF22 binding	PglD inh	C2C12 statin
COc1ccc(-c2ccc([C@H]3[C@H](C#N)N(C(=O)NC4CCCC4)[C@H]3CO)cc2)cc1	.	11	.	0	1	3
C[C@@H]1CCCCO[C@@H](CN(C)Cc2ccc(C(F)(F)F)cc2)[C@H](C)CN([C@H](C)CO)C(=O)c2cc(NC(=O)c3ccncc3)ccc2O1	0	-5	0	0	-2	28
CCCC#Cc1cnc2c(c1)C(=O)N([C@@H](C)CO)C[C@H](C)[C@H](CN(C)C(=O)C1CCOCC1)O2	0	16	0	0	-4	11
Cc1cc(C[n+]2cc(Br)ccc2N)c2ncccc2c1	0	35*	.	0	.	.
CCCCCNc1nc2sc3c(c2c(=O)n1-c1cccc(Cl)c1)CCN(C)C3	0	-1	42*	0	.	.
O=C(C[C@H]1C(=O)N(Cc2cccnc2)C[C@@H]1Cc1ccccc1)Nc1ccc(Br)cc1	0	-3	8	-1	1	-4
C[C@@H]1COCn2nncc2CC[C@H](Cc2cccc(Cl)c2)C(=O)N1	0	.	.	.	.	.
COc1ccc(CN(C)C[C@H]2Oc3ccc(NS(=O)(=O)c4ccc(F)cc4)cc3CC(=O)N([C@@H](C)CO)C[C@@H]2C)cc1	1	3	-12	0	-2	67*
C[C@H](CO)N1C[C@H](C)[C@H](CN(C)C(=O)Nc2ccc(F)cc2)Oc2ccc(NC(=O)c3ccncc3)cc2CC1=O	0	.	0	.	-1	1
COc1ccc(S(=O)(=O)N(C)C[C@@H]2OCCCC[C@@H](C)Oc3ccc(NC(=O)CCC(F)(F)F)cc3C(=O)N([C@H](C)CO)C[C@H]2C)cc1	-1	-9	0	0	-2	.
CNC(=S)N1N=C(c2ccc(C)cc2)CC1c1ccc(N(C)C)cc1 (stereo not given)	0	-3	0	44*	4	14
CC1=C(/C=C/C(C)=C/C=C/C(C)=C/CO)C(C)(C)CCC1	.	122*	.	0	-2	-9
C[C@H](CO)N1C[C@H](C)[C@H](CN(C)C)Oc2ncc(-c3ccc(F)cc3)cc2C1=O	0	-2	0	0	-2	4
C[C@H]1CN([C@@H](C)CO)C(=O)c2cccc(NC(=O)Nc3ccc(F)cc3)c2O[C@H]1CN(C)CC1CCCCC1	-1	-7	34*	-1	4	16
COc1ccc(Cl)cc1C(=O)NNC(=O)CCNC(=O)c1ccccc1	0	-4	0	44*	5	9
CC(=O)c1ccc(N2CCN(C(=S)Nc3ccc(Cl)c(Cl)c3)CC2)cc1	0	53*	.	0	.	.
O=C(CSc1nc(-c2ccco2)cc(C(F)(F)F)n1)N1CCSCC1	.	.	.	.	2	86*
O=c1[nH]c(CSc2nnnn2-c2ccccc2)nc2ccccc12	0	-10	0	43*	.	2
Cc1ccccc1C(=O)NCCN1CCOCC1	0	-1	.	44*	.	.
N#Cc1c(NC(=O)C2CC(Cl)=CCC2C(=O)O)sc2c1CCCC2 (stereo not given)	0	-1	.	0	.	.
CN(C)C(=O)C[C@@H]1CC[C@H]2[C@@H](COC[C@@H](O)CN2CC2CCCC2)O1	0	-2	0	0	4	5
O=C(CSc1nccn(-c2ccc(F)c(Cl)c2)c1=O)NC1CCCC1	0	22*	0	0	.	-14
O=C(CSc1nc2ccccc2c(=O)n1-c1ccc(SC(F)F)cc1)Nc1ccc(N2CCOCC2)cc1	0	-2	.	43*	-2	7
CC(C)(C)c1ccc(C(=O)OCC(=O)N2CCC(c3ccccc3)=N2)cc1	0	2	-2	30*	0	1
CCC(=O)N1C[C@H](C)[C@H](OC)CN(C)C(=O)c2cc(NC(=O)NC3CCCC3)ccc2OC[C@H]1C	0	4	1	.	.	.
SMILES	Xi reactivation	DENV2 CPE	E-sel inducer	FGF22 binding	PglD inh	C2C12 statin
CC(=O)C(=Nc1ccccc1Cl)NNc1ccc(Cl)cc1	.	.	.	.	4	152*
CO[C@@H]1CN(C)C(=O)c2cc(NC(C)=O)ccc2OC[C@H](C)N(Cc2nccs2)C[C@H]1C	0	-4	0	0	0	12
CO[C@H]1CN(C)C(=O)c2cc(NC(=O)NC3CCCCC3)ccc2OC[C@H](C)N(CC2CC2)C[C@@H]1C	0	-10	0	0	1	-16
CCCCCCn1c(N2CCC(C)CC2)nc2c1c(=O)[nH]c(=O)n2C	.	.	.	.	3	8
C[C@@H]1CN([C@@H](C)CO)C(=O)CCCn2cc(nn2)CO[C@@H]1CN(C)Cc1cccc(C(=O)O)c1	0	30*	0	1	1	-12
Cc1onc(-c2ccccc2Cl)c1C(=O)N1CCC(C(N)=O)CC1	0	-4	0	0	0	0
Cc1ccc(NC2C(=O)NC(=O)NC2=O)cc1	0	36*	0	0	1	-1
COc1ccc(S(=O)(=O)N[C@H]2C=C[C@H](CC(=O)NCc3ccccc3F)O[C@H]2CO)cc1	0	-1	0	0	3	-2
C[C@@H]1CN([C@H](C)CO)S(=O)(=O)c2ccc(-c3cncnc3)cc2O[C@H]1CN(C)C	0	34*	0	0	-3	-5
Cc1noc(C)c1S(=O)(=O)Nc1ccc2c(c1)C(=O)N([C@H](C)CO)C[C@@H](C)[C@@H](CN(C)CC1CC1)O2	0	6	.	0	-1	17
Cc1[nH][nH]c(=O)c1C=NCc1cccs1	0	1	.	43	-7	4
COc1ccc(N=C2NN=C(c3c(C)[nH]c4ccccc34)CS2)cc1	0	-1	0	43*	.	.
Cc1noc(C)c1NC(=O)N(C)C[C@H]1Oc2c(NC(=O)Nc3ccc4c(c3)OCO4)cccc2C(=O)N([C@H](C)CO)C[C@H]1C	0	24*	0	0	2	-11
O=[N+]([O-])c1cccc(-c2nc3ccc([N+](=O)[O-])cc3[nH]2)c1	0	3	2	1	.	.
Cc1nnc(NC(=O)c2ccc(F)c(S(=O)(=O)N3CCOCC3)c2)s1	0	3	0	43*	-1	0
COc1ccc(C(=O)NCCN2CCOCC2)c(OC)c1	0	10	-1	44*	.	-3
CC(C)NC(=O)N1CCCCN2[C@H](C1)[C@@H](c1ccc(C#CC3CC3)cc1)[C@@H]2CO	0	?	0	0	-2	-23
Cc1ccc(OCc2ccc(-c3ccccc3)cc2)c([N+](=O)[O-])n1	1	36*	.	0	3	.
Fc1ccc(NC(=S)NCCc2ccccn2)cc1	0	-4	.	44*	.	.

Screening results: PubChem, Broad Institute
